Compound activity from PubChem BioAssay.
This is a sample that favours compounds with a hit; in the whole collection about 2.3% have one here.
TRPC4 potent: positive allosteric modulators of TRPC4, primary screen, cell-based, mouse TRPC4beta, HEK293 mu-opioid, Fluo-4 calcium. B-score at 10 µM. Short transient receptor potential channel 4 (Mus musculus), Q9QUQ5. actives 0.42% (n = 310,000). DAMGO EC20, Fluo-4 Ca2+ flux; stronger effect = higher value;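 active = B-score of calcium response area above 5 SD of library B-scores, with initial fluorescence ratio within 5 SD of library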;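 also: B-score of integrated fluorescence ratio over time as area under calcium response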
TRPC4 agonist: activators of mouse TRPC4 channel, primary screen, Fluo4 calcium, HEK293 TRPC4beta/mu-opioid cells; Short transient receptor potential channel 4 (Mus musculus), Q9QUQ5; Fluo4 calcium fluorescence; stronger effect = higher value; B-score at 10 µM; actives 0.49% (n = 310,000); AID 2237, 2010;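 active = B-score above 5 SD of library B-scores, and initial fluorescence ratio not above library mean plus 5 SD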;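 also: positive B-score marks a calcium rise read as TRPC4 activation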
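Incubation: 45 min room-temperature Fluo4 loading, 110 s read / System: HEK293 cells stably co-expressing mouse TRPC4beta and mu-opioid receptor / Signal: Fluo4 fluorescence, kinetic / Control set: buffer (low) and maximal DAMGO (high) / Measure: integrated baseline-normalised fluorescence ratio, converted to per-well B score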
TRPC6 act: mouse TRPC6 channel activators, primary screen, cell-based, HEK293, membrane potential dye; actives 0.13% (n = 310,000); B-score at 10 µM; HEK293-TRPC6 membrane potential dye fluorescence; stronger effect = higher value;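 active = B-score of the integrated fluorescence ratio above library mean plus 3 SD, and starting fluorescence ratio within library mean plus 5 SD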;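 also: higher score means more depolarization so channel activation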
Target sequence (Q61143 whole entry, looked up): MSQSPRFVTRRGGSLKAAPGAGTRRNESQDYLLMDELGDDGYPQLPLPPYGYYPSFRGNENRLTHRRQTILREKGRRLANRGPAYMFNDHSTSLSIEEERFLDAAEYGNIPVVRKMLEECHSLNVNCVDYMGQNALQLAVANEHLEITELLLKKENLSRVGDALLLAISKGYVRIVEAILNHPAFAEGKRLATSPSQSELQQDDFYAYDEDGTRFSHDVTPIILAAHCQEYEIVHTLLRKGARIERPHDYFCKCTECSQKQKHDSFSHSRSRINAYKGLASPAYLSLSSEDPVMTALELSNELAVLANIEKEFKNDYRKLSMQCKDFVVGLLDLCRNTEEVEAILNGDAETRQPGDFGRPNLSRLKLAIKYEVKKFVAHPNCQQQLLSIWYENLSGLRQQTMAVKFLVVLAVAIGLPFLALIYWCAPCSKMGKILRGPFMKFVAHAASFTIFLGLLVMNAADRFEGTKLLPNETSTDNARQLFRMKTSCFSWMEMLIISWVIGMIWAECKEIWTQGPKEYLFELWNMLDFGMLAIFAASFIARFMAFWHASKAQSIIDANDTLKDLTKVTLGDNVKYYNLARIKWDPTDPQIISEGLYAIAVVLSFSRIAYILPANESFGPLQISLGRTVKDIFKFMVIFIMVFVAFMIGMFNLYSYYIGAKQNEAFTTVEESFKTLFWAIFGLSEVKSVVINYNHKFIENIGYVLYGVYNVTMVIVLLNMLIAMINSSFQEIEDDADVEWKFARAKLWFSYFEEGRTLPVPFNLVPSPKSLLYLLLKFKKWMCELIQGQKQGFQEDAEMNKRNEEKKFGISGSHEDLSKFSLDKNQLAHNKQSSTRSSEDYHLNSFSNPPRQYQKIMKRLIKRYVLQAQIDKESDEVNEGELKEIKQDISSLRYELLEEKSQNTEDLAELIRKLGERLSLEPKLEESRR
TRPC4 block: inhibitors of mouse TRPC4 channel, primary screen, Fluo4 calcium, HEK293 TRPC4beta/mu-opioid cells | DAMGO-evoked Fluo4 calcium flux; stronger effect = lower value | B-score at 10 µM | actives 0.39% (n = 300,000);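 active = B-score over 3 SD under the library average, no early fluorescence shift, positive overall ratio signal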
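Assay system: HEK293 cells with stable TRPC4beta plus mu-opioid receptor expression; Probe or stimulus: DAMGO in two steps, submaximal then maximal; Dosing: single-point compound dosing; Measured by: Fluo4 calcium-dye fluorescence, kinetic read; Read-out basis: B score from integrated Fluo4 fluorescence ratio.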
TRPC6 inh: mouse TRPC6 channel inhibitors, primary screen, cell-based, HEK293, membrane potential dye; ACh-evoked depolarization; stronger effect = lower value; actives 1.1% (n = 310,000); Short transient receptor potential channel 6 (Mus musculus), Q61143; B-score at 10 µM; AID 2553, 2010;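 active = B-score under library mean minus 3 SD, initial fluorescence not abnormally high, positive integrated signal ratio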;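 also: B-score derived from integrated fluorescence ratio over the kinetic read; more negative B-score means stronger inhibition of depolarization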
HEK293 TRPC6 ctr: parental HEK293 membrane potential modulation, confirmation, counter-screen for TRPC6 modulator project, cell-based | shares compounds with TRPC6 inh | membrane potential dye fluorescence | membrane potential signal change, % at 10 µM | actives 51% (n = 2,400);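 active = membrane potential signal moves up or down beyond 5 SD from buffer-only wells, on both duplicate plates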
HEK293 MPD ctr 2: second counter-screen for TRPC6 modulators: effect in parental HEK293 cells. shares compounds with TRPC6 inh. membrane potential dye fluorescence; after compound, maximal acetylcholine stimulation. inhibition, % at 10 µM. actives 14% (n = 2,400);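 active = membrane potential signal drops by more than 5 SD from the mean control signal, in both duplicate plates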;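 also: plate controls were acetylcholine ECmax control wells for no effect and buffer only wells for full effect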
TRPC4 ctr mod: TRPC4 modulation by TRPC6 hit compounds, confirmation, selectivity assay for TRPC6 modulator project, cell-based, HEK293 TRPC4/mu-opioid, membrane potential dye, mouse; AID 488927, 2010; percent change from control (negative = decrease, positive = increase), % at 10 µM; actives 69% (n = 2,400); membrane potential fluorescence; shares compounds with TRPC6 inh;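 active = membrane potential signal moved up or down beyond 5 SD of buffer control wells, in both duplicate plates, actives on both sides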;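 also: plate controls were assay buffer wells for no effect and DAMGO maximal-effect wells for full effect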
TRPC4/MOR inh 2: second check of whether TRPC6 modulators also affect mouse TRPC4; shares compounds with TRPC6 inh; HEK293 TRPC4/mu-opioid, membrane potential dye fluorescence; stimulated with maximal-effect DAMGO; inhibition, % at 10 µM; actives 55% (n = 2,400); AID 488928;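 active = drop in membrane potential signal beyond 5 SD of the control wells in both duplicate plates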;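 also: TRPC4 counter screen for TRPC6 hits run under conditions tuned for TRPC6 not TRPC4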
TRPC6 block conf: mouse TRPC6 channel inhibitors, confirmation, HEK293 cells, membrane potential dye, duplicate. AID 488960, 2010. shares compounds with TRPC6 inh. ACh-evoked depolarization. inhibition, % at 10 µM. actives 43% (n = 3,300);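 active = fluorescence ratio falls more than 5 SD below the full-stimulation control mean, in both duplicate runs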;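 also: integrated fluorescence ratio of peak minus minimum over baseline after agonist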
TRPC6 act conf: mouse TRPC6 channel activators, confirmation, HEK293 cells, membrane potential dye, duplicate; AID 488961, 2010; shares compounds with TRPC6 inh; activation, % at 10 µM; HEK293-TRPC6 membrane potential dye fluorescence, FDSS; actives 11% (n = 2,800);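 active = ratio signal rise beyond 5 SD above unstimulated control wells' mean, seen in both duplicate runs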;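 also: plate controls were buffer EC0 wells for no effect and acetylcholine ECmax response for full effect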
An asterisk follows results filed as active; i = inactive; . = no result given; + = active, no number.

SMILES	TRPC4 potent	TRPC4 agonist	TRPC6 act	TRPC4 block	TRPC6 inh	HEK293 TRPC6 ctr	HEK293 MPD ctr 2	TRPC4 ctr mod	TRPC4/MOR inh 2	TRPC6 block conf	TRPC6 act conf
Cc1cccc(NC(=O)CNC(=O)c2ccc3nc[nH]c3c2)c1C	i	i	i	i	i	.	.	.	.	.	.
Cc1ccc2nc3c(cc(C(=O)NCc4ccco4)c(=N)n3C3CCCC3)c(=O)n2c1	i	i	i	i	i	.	.	.	.	.	.
CN(CC(=O)Nc1cccc(F)c1)C(=O)c1ccc(N2CCOCC2)c([N+](=O)[O-])c1	i	i	i	i	-7*	i	i	92%*	76%*	i	i
CCN(CC)CCN1c2ccccc2Sc2ccc3ccccc3c21	i	i	i	i	-6*	i	i	i	i	i	i
COc1ccc(CCNC(=O)CN(Cc2ccc(Cl)cc2)S(C)(=O)=O)cc1OC	i	i	i	i	i	.	.	.	.	.	.
COc1cc(F)ccc1S(=O)(=O)N1CCN(Cc2ccccc2)CC1	i	i	i	i	i	.	.	.	.	.	.
O=C(c1ccc([N+](=O)[O-])cc1)N(Cc1ccc(Br)cc1)N1C(=O)CCCC1=O	i	45*	16*	i	-9.8*	458%*	186%*	38%*	34%*	68%*	100%*
COc1ccccc1CNC(=O)C1CC2Cn3c(nc4ccccc43)C2N1C (stereo not drawn)	i	i	13*	i	i	i	i	i	i	i	i
O=C(c1ccccc1)c1ccc(OCC(O)CNC2CCCc3ccccc32)cc1 (stereo not drawn)	i	i	i	i	i	.	.	.	.	.	.
O=C(COC(=O)CNC(=O)c1ccc(Cl)cc1)Nc1ccc(Cl)cc1C(F)(F)F	i	i	i	i	i	.	.	.	.	.	.
COc1ccc(NS(=O)(=O)c2ccc(N3CC(O)=C(c4ccccc4)C3=N)cc2)cc1	i	i	i	i	i	.	.	.	.	.	.
CCC[n+]1c2ccccc2cc2ccccc21	i	i	i	i	-12*	-176%*	84%*	-91%*	66%*	68%*	i
Cc1sc(NC(=O)c2sc3nc4c(C)cccc4cc3c2N)c(C#N)c1C	i	i	13*	i	i	i	i	13%*	i	i	i
